According to ChEMBL document CHEMBL1135495, “New p-methylsulfonamido phenylethylamine analogues as class III antiarrhythmic agents: design, synthesis, biological assay, and 3D-QSAR analysis” (2002):

How the values were obtained:
Cavia porcellus [1] = species: Cavia porcellus; experiment: Percent change of force of constriction measured in guinea pig at 10e-5 M concentration; format: functional
Procedure, shortened: (§1)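 Left atria under 10 mN preload, driven at 1 s⁻¹ by square-wave pulses at twice-threshold voltage. Isometric contractions were recorded via a strain gauge after a 1 h Tyrode's equilibration. Cumulative drug additions were made every 15 min, with final concentrations rising geometrically. The inotropic effect was determined 10 min after each addition.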

Cavia porcellus [2] = species: Cavia porcellus; experiment: Effective concentration for delaying effective refractory period (ERP) 10 ms in guinea pig; format: functional
Procedure, shortened: (§2)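 Isolated atria, left atria preloaded 10 mN and paced at 1 s⁻¹ with square-wave pulses at twice-threshold voltage. ERP was measured by paired electrical stimulation after a 1 h Tyrode's equilibration with washouts every 15 min. Drug was added cumulatively at 15 min intervals, with final concentrations rising geometrically. ERP was read 10 min after each addition.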

Cavia porcellus [3] = species: Cavia porcellus; experiment: Percent change in heart rate measured in guinea pig at 10e-5 M concentration; format: functional
Procedure, shortened: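 Spontaneously beating right atria, with contractions recorded in parallel to give beating rate. Tissue equilibrated 1 h in Tyrode's, washed every 15 min. Drug was added to the bath cumulatively at 15 min intervals in geometrically increasing final concentrations. The chronotropic effect was read 10 min after each addition.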

Cavia porcellus [4] = species: Cavia porcellus; experiment: (§3) Percent change for delaying effective refractory period (ERP) in guinea pig at 10e-5 M concentration; format: functional; procedure, shortened: as §2
Cavia porcellus [5] = species: Cavia porcellus; experiment: as §3; format: functional, organism-based; procedure, shortened: as §2
Cavia porcellus [6] = species: Cavia porcellus; experiment: Effective concentration for delaying effective refractory period (ERP) 10 ms in guinea pig; N means No effect at 10E-5 M; format: functional; procedure, shortened: as §2
Cavia porcellus [7] = species: Cavia porcellus; experiment: Percent change of force of constriction measured in guinea pig at 10e-5 M concentration; N means No effect.; format: functional; procedure, shortened: as §1
Cavia porcellus [8] = species: Cavia porcellus; experiment: Percent change for delaying effective refractory period (ERP) in guinea pig at 10e-5 M concentration; N means No effect.; format: functional; procedure, shortened: as §2
Cavia porcellus [9] = species: Cavia porcellus; experiment: No effect was observed for ERP at 10x (10e-5) M concentration; N means No effect at 10E-5 M; format: functional; procedure, shortened: as §2
Cavia porcellus [10] = species: Cavia porcellus; experiment: Percent change of force of constriction measured in guinea pig at 10e-5 M concentration; Nf means No effect.; format: functional; procedure, shortened: as §1

| SMILES | Delta FC (Cavia porcellus [1]) [%] | C (Cavia porcellus [2]) [µM] | Delta HR (Cavia porcellus [3]) [%] | Delta ERP (Cavia porcellus [4]) [%] | N (Cavia porcellus [5]) | N (Cavia porcellus [6]) | N (Cavia porcellus [7]) | N (Cavia porcellus [8]) | N (Cavia porcellus [9]) | N (Cavia porcellus [10]) |
| --- | --- | --- | --- | --- | --- | --- | --- | --- | --- | --- |
| CS(=O)(=O)Nc1ccc(CCN(CCOc2ccc(NS(C)(=O)=O)cc2)CCOc2ccc(NS(C)(=O)=O)cc2)cc1 | 20 | 0.383 | -26.7 | 13.5 | – | – | – | – | – | – |
| COc1ccc(CN(CCc2ccc(NS(C)(=O)=O)cc2)Cc2ccc(Cl)cc2)cc1 | 15 | 0.068 | -9.09 | 19.3 | – | – | – | – | – | – |
| CS(=O)(=O)Nc1ccc(CCN(CCOc2ccc(NS(C)(=O)=O)cc2)S(C)(=O)=O)cc1 | 16.7 | – | -18.8 | – | No effect at 10E-5 M | No effect at 10E-5 M | – | – | – | – |
| CC(=O)N(CCOc1cccc2ccccc12)CCc1ccc(NS(C)(=O)=O)cc1 | -37.9 | 0.05 | -46.2 | 58.4 | – | – | – | – | – | – |
| CS(=O)(=O)N(c1ccc(CCN(Cc2ccccc2)Cc2ccccc2)cc1)S(C)(=O)=O | – | 0.653 | -16 | 9.56 | – | – | No effect | – | – | – |
| CS(=O)(=O)Nc1ccc(CCN(Cc2ccccc2)Cc2ccccc2)cc1 | – | 0.27 | -25 | 16.1 | – | – | No effect | – | – | – |
| CN(CCOc1cccc2ccccc12)CCc1ccc(NS(C)(=O)=O)cc1 | 20.3 | 0.293 | -28.5 | 20.2 | – | – | – | – | – | – |
| CS(=O)(=O)Nc1ccc(CCN(CCOc2ccc(NS(C)(=O)=O)cc2)Cc2ccccc2)cc1 | 24.8 | 0.016 | -32 | 17.5 | – | – | – | – | – | – |
| CN(CCc1ccc(NS(C)(=O)=O)cc1)Cc1ccc(Cl)cc1 | 8.33 | 2.24 | -14.5 | 7.06 | – | – | – | – | – | – |
| CS(=O)(=O)Nc1ccc(CCN(CCOc2ccc(NS(C)(=O)=O)cc2)Cc2ccc(Cl)cc2)cc1 | 20 | 0.037 | -40.6 | 9.29 | – | – | – | – | – | – |
| C=CCN(CCOc1ccc(NS(C)(=O)=O)cc1)CCc1ccc(NS(C)(=O)=O)cc1 | – | 0.267 | -5.26 | 12.4 | – | – | No effect | – | – | – |
| CN(CCOc1cccc2ccccc12)CCc1ccc(N(S(C)(=O)=O)S(C)(=O)=O)cc1 | – | 0.203 | -20.7 | 12 | – | – | No effect | – | – | – |
| COc1ccccc1CN(CCc1ccc(NS(C)(=O)=O)cc1)Cc1ccccc1 | -14.3 | 0.141 | -28.2 | 10.9 | – | – | – | – | – | – |
| CS(=O)(=O)N(c1ccc(CCN(Cc2ccccc2)Cc2ccc3c(c2)OCO3)cc1)S(C)(=O)=O | -20 | 0.38 | -18.3 | 9.46 | – | – | – | – | – | – |
| CS(=O)(=O)Nc1ccc(CCN(CCOc2cccc3ccccc23)C(=O)c2ccccc2)cc1 | 33.3 | 8.67 | -20 | 5.33 | – | – | – | – | – | – |
| COc1ccc(CN(CCc2ccc(NS(C)(=O)=O)cc2)C(=O)c2ccccc2)cc1 | 33.3 | 6.18 | -3.7 | 6.33 | – | – | – | – | – | – |
| C=CCN(CCOc1cccc2ccccc12)CCc1ccc(NS(C)(=O)=O)cc1 | 16.7 | 0.315 | -15.2 | 9.77 | – | – | – | – | – | – |
| Cc1ccc(CN(CCc2ccc(N(S(C)(=O)=O)S(C)(=O)=O)cc2)Cc2ccccc2)cc1 | 25 | 0.62 | 16 | 5.71 | – | – | – | – | – | – |

| SMILES | Delta FC (Cavia porcellus [1]) [%] | C (Cavia porcellus [2]) [µM] | Delta HR (Cavia porcellus [3]) [%] | Delta ERP (Cavia porcellus [4]) [%] | N (Cavia porcellus [5]) | N (Cavia porcellus [6]) | N (Cavia porcellus [7]) | N (Cavia porcellus [8]) | N (Cavia porcellus [9]) | N (Cavia porcellus [10]) |
| --- | --- | --- | --- | --- | --- | --- | --- | --- | --- | --- |
| COc1ccc(CN(CCc2ccc(N(S(C)(=O)=O)S(C)(=O)=O)cc2)Cc2ccccc2)cc1 | -20 | 0.79 | -27.3 | 9.09 | – | – | – | – | – | – |
| CN(CCc1ccc(NS(C)(=O)=O)cc1)Cc1ccccc1 | 16.7 | 0.372 | -20 | 12.2 | – | – | – | – | – | – |
| COc1ccccc1CN(C)CCc1ccc(NS(C)(=O)=O)cc1 | 38.3 | 0.155 | -26.7 | 15.6 | – | – | – | – | – | – |
| C=CCN(CCOc1cccc2ccccc12)CCc1ccc(N(S(C)(=O)=O)S(C)(=O)=O)cc1 | 16.7 | – | -8.33 | – | – | No effect | – | No effect | – | – |
| COc1ccc(CN(CCc2ccc(NS(C)(=O)=O)cc2)C(C)=O)cc1 | 14.3 | – | -18.2 | – | – | No effect | – | No effect | – | – |
| CS(=O)(=O)Nc1ccc(CCN(CCOc2ccc(NS(C)(=O)=O)cc2)C(=O)c2ccccc2)cc1 | 25 | 0.039 | -28.4 | 19 | – | – | – | – | – | – |
| CS(=O)(=O)Nc1ccc(CCN(Cc2ccccc2)Cc2ccc(Cl)cc2)cc1 | 25 | 1.05 | 16 | 14.5 | – | – | – | – | – | – |
| CN(CCc1ccc(NS(C)(=O)=O)cc1)Cc1ccc2c(c1)OCO2 | 17.2 | 0.89 | -15.3 | 6.16 | – | – | – | – | – | – |
| CS(=O)(=O)Nc1ccc(CCN(CCOc2cccc3ccccc23)Cc2ccccc2)cc1 | 25 | – | -31.8 | – | – | No effect | – | No effect | – | – |
| CS(=O)(=O)N(c1ccc(CCN(CCOc2cccc3ccccc23)Cc2ccccc2)cc1)S(C)(=O)=O | 25 | – | -17.9 | – | – | – | – | No effect | No effect | – |
| Cc1ccc(CN(C)CCc2ccc(N(S(C)(=O)=O)S(C)(=O)=O)cc2)cc1 | -11.8 | 0.953 | -15.4 | 12.6 | – | – | – | – | – | – |
| COc1ccc(CN(C)CCc2ccc(N(S(C)(=O)=O)S(C)(=O)=O)cc2)cc1 | 25 | 1.17 | -19.2 | 8.7 | – | – | – | – | – | – |
| CC(=O)N(CCOc1ccc(NS(C)(=O)=O)cc1)CCc1ccc(NS(C)(=O)=O)cc1 | 17.5 | 0.021 | -20.6 | 16.9 | – | – | – | – | – | – |
| COc1ccc(CN(CCOc2ccc(NS(C)(=O)=O)cc2)CCc2ccc(NS(C)(=O)=O)cc2)cc1 | 14.3 | 0.21 | -25.8 | 12.1 | – | – | – | – | – | – |
| CN(CCOc1ccc(NS(C)(=O)=O)cc1)CCc1ccc(NS(C)(=O)=O)cc1 [DOFETILIDE] | 17.1 | 0.011 | -30 | 24 | – | – | – | – | – | – |
| CN(CCc1ccc(NS(C)(=O)=O)cc1)C1CCCCC1 | 8.33 | 4.79 | -8 | 6.45 | – | – | – | – | – | – |
| CN(CCc1ccc(N(S(C)(=O)=O)S(C)(=O)=O)cc1)C1CCCCC1 | – | 4.39 | -8.36 | 6.24 | – | – | – | – | – | No effect |
| CS(=O)(=O)Nc1ccc(CCNCCOc2ccc(NS(C)(=O)=O)cc2)cc1 [N-DESMETHYLDOFETILIDE] | 33.7 | 0.023 | -23.8 | 9.39 | – | – | – | – | – | – |
